The source of these data is PubChem BioAssay.

The nature of assay [1]: Her2 expression decrease, cell viability multiplex – SKBR3 breast tumor cells, AlphaScreen, ATP viability, primary screen (AID 461;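 active = Her2 level under about 52% in both replicate screens, with viability over 70% of control, limit read from the data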;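 as to Her2 level: lower value means less Her2 protein in the cells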;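 as to viability: percent of carrier control wells set as 100% viability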). The following applies: SKBR3 Her2 protein level, 18-24 h, measured here: SKBR3 viability, ATP luminescence, at 10 µM. (In Alpha technology, singlet oxygen from a donor bead excites a nearby acceptor bead.)
The target in assay [2] is Receptor tyrosine-protein kinase erbB-2 (Homo sapiens) (UniProt P04626). The assay is described as above. The conditions noted are these: 18-24 h, at 10 µM, stronger effect = lower value.
Assay [3] in a line: reduced viability of SK-BR-3 breast cancer cells – cell-based, 24 h, human, pilot screen (AID 572;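 active = viability at or below 10% of carrier control in both of two separate runs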;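 also: compound exposure lasted between 18 and 24 h rather than exactly 24 h; 100% = carrier-treated control wells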). The following applies: SK-BR-3 viability, CellTiter-Glo luminescence, at 10 µM, stronger effect = lower value. A general note: Cellular ATP, detected with luciferase, serves as a proxy for viable cell number.
The nature of assay [4]: HUVEC growth inhibition – cell-based, human, primary screen (AID 575).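 Also: 100% = median of untreated cell wells with 0.1% DMSO on each plate.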 The following applies: HUVEC proliferation, CellTiter-Glo luminescence, 72 h; at 10 µM; stronger effect = lower value. The gist of the method:
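material = primary HUVEC, no more than 12 passages | input = 1250 cells per well | controls = vehicle and MePR control wells | measured by = CTG luminescence | times = 72 h compound incubation | format = collagen-coated 384-well format | read-out = % viability vs DMSO wells | doses = single 10 µM dose, 0.1% DMSO, from 5x medium stock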

Assay [5] is described as follows: H69AR cell proliferation blockers – human, duplicate replicates, primary screen (AID 580;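 active = viability at or under a set limit in both replicates, limit being median viability minus 3 SD, cut at about 48% in these data, passing the limit was not always enough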;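 also: 100% = mean luminescence of untreated wells and 0% = no signal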). The following applies: H69AR lung tumor cells viability, ATP luminescence, 72 h; at 10 µM; stronger effect = lower value.
The nature of assay [6]: MRP1 drug-resistance reversers in H69AR cells – cell-based, doxorubicin co-treatment, pilot screen (AID 601;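 active = viability loss from added drug above about 55%, and viability with drug at most 40%, in both replicates, limit read from the data, passing the limit was not always enough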). The conditions noted are these: CellTiter-Glo, 72 h, at 10 µM; for differential viability (reversal): stronger effect = higher value.
Assay [7] can be described thus: yeast transport mutant growth inhibition pilot in 384-well plates, post-Golgi transport modulator project (AID 636; in the data active = inhibition above about 31%). The conditions noted are these: absorbance 615 nm, about 18 h, stronger effect = higher value.
Assay [8] is described as follows: growth suppression of yeast trafficking mutant, preliminary HTS, modulators of trafficking downstream of Golgi apparatus project, 1536-format plate, OD 615 nm (AID 637; in the data active = inhibition above about 30%). The conditions noted are these: yeast transport mutant growth, absorbance 615 nm, 18 h; stronger effect = higher value.
[9] abbreviates: H69AR cells + 2 uM doxorubicin, measured here: viability with 2 uM doxorubicin, stronger effect = lower value.
[10] abbreviates: H69AR cells, compound alone cytotoxicity.

Activity calls are given as the source filed them.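 The calls were made as follows, unless noted: active = viability at or below 30% in both replicate assays; inconclusive = viability at or below 30% in just one of the two assays; inactive = the rest.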

Chain of Receptor tyrosine-protein kinase erbB-2 (Homo sapiens) (P04626 whole entry, looked up): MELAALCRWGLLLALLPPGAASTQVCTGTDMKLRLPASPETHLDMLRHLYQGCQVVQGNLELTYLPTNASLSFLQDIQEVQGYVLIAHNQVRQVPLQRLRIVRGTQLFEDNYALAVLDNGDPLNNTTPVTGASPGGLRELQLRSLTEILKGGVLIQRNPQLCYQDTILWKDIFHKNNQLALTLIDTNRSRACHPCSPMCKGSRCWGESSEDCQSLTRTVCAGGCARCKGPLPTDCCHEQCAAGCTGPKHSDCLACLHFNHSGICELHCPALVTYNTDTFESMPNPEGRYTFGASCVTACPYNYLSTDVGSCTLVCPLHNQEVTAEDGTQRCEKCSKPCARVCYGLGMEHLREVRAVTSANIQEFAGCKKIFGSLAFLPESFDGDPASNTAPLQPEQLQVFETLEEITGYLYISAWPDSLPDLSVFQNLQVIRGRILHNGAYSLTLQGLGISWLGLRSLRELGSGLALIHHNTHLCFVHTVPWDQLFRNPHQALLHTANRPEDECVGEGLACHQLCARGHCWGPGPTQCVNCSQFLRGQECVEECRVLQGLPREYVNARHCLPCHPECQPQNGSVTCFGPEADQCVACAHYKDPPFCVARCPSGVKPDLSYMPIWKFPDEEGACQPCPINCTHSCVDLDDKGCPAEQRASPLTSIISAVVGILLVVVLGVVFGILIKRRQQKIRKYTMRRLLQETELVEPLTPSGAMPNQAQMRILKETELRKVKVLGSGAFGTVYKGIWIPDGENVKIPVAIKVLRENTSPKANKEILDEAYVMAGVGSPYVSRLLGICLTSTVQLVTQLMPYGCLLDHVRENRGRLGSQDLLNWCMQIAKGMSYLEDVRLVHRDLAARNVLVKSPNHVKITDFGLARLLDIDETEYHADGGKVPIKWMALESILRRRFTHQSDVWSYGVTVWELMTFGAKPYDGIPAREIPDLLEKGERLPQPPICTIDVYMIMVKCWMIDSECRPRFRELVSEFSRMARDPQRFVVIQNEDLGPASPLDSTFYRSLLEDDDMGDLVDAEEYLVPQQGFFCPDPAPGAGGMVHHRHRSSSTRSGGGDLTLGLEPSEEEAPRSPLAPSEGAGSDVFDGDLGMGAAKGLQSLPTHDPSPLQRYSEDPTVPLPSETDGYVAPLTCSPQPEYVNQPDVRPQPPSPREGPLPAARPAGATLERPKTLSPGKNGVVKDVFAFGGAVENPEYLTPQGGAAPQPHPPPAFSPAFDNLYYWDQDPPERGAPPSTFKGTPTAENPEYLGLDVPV

Take `COc1cccc(OCCOCCN(C)CCO)c1`: the viability (usually a read-out of living cells in per cent, often relative to untreated cells) in assay [1] was 124%; in assay [3] it was 124% (inactive); in assay [4] it was 84.4% (inactive); in assay [5] it was 97.3% (inactive); in assay [6] (setting [9]), 89.6%; in assay [6] (setting [10]), 97.3%. In addition, in assay [2], the Her2 level was 124% (inactive). The differential viability (reversal) in assay [6] (H69AR cells + 2 uM doxorubicin) was 7.71% (inactive). Further, the inhibition (commonly the drop in the measured response relative to a control, in per cent) in assay [7] was -4.93% (inactive); in assay [8], -1.45% (inactive).
As for `CN1CCN(c2ncnc3c2cnn3-c2ccc(Cl)cc2)CC1`, the viability in assay [1] is 109%; in assay [3], 109% (inactive); in assay [4], 53.6% (inactive); in assay [5] it was 89.3% (inactive); in assay [6] (setting [9]), 88.3%; in assay [6] (setting [10]), 89.3%. Moreover, in assay [2], the Her2 level was 94% (inactive). In addition, the differential viability (reversal) in assay [6] (H69AR cells + 2 uM doxorubicin) is 1.02% (inactive). Further, the inhibition in assay [7] was -0.27% (inactive); in assay [8], 2.5% (inactive).
`Cc1nn(-c2ccccc2)c2c1C(=O)NC(=O)C(C)(C)C2`: the viability is 96.5% in assay [1]; 96.5% (inactive) in assay [3]; 105% (inactive) in assay [4]; 97.3% (inactive) in assay [5]; 81.1% in assay [6] (setting [9]); 97.3% in assay [6] (setting [10]). For the same molecule, the Her2 level in assay [2] is 88.5% (inactive). Moreover, the differential viability (reversal) in assay [6] (H69AR cells + 2 uM doxorubicin) is 16.2% (inactive). Also, the results for the inhibition in assay [7] and in assay [8] were -4.08% (inactive) and -1.27% (inactive), respectively.
Take `COc1ccc(CCNc2oc(-c3ccccc3OC)nc2C#N)cc1`: the viability was 88% in assay [1]; 88% (inactive) in assay [3]; 86.4% (inactive) in assay [4]; 95.2% (inactive) in assay [5]; 94.8% in assay [6] (setting [9]); 95.2% in assay [6] (setting [10]). Further, the Her2 level in assay [2] is 106% (inactive). In assay [6] (H69AR cells + 2 uM doxorubicin), the differential viability (reversal) was 0.34% (inactive). Also, the inhibition was -1.43% (inactive) in assay [7] and -11% (inactive) in assay [8].
With `CCc1nc(N[C@@H](Cc2c[nH]c3ccccc23)C(=O)O)c2oc3ccccc3c2n1`, the viability was 100% in assay [1]; 100% (inactive) in assay [3]; 71.7% (inactive) in assay [4]; 82.1% (inactive) in assay [5]; 96.7% in assay [6] (setting [9]); 82.1% in assay [6] (setting [10]). In assay [2], the Her2 level is 81% (inactive). Also, the differential viability (reversal) in assay [6] (H69AR cells + 2 uM doxorubicin) is -14.6% (inactive). Besides, the inhibition was -5.07% (inactive) in assay [7] and -3.44% (inactive) in assay [8].
Consider `O=C(NCc1ccc2c(c1)OCO2)c1ccc(NS(=O)(=O)c2ccc3c(c2)OCCO3)cc1`, for which the viability is 102% in assay [1]; 102% (inactive) in assay [3]; 85.2% (inactive) in assay [4]; 106% (inactive) in assay [5]; 90.9% in assay [6] (setting [9]); 106% in assay [6] (setting [10]). The Her2 level in assay [2] is 84.5% (inactive). Also, the differential viability (reversal) in assay [6] (H69AR cells + 2 uM doxorubicin) is 15.4% (inactive). In addition, the inhibition was -8.11% (inactive) in assay [7] and -3.65% (inactive) in assay [8].
Regarding `CCn1c(CCNC(=O)c2cccs2)nnc1SCC(=O)c1ccc(OC)cc1`, the viability in assay [1] is 106%; in assay [3] it was 106% (inactive); in assay [4], 95.7% (inactive); in assay [5] it was 97.4% (inactive); in assay [6] (setting [9]) it was 103%; in assay [6] (setting [10]), 97.4%. For the same molecule, in assay [2], the Her2 level was 138% (inactive). Further, the differential viability (reversal) in assay [6] (H69AR cells + 2 uM doxorubicin) is -5.32% (inactive). In addition, the inhibition was -1.71% (inactive) in assay [7] and -0.33% (inactive) in assay [8].
For the molecule `S=C(NCC1CCCO1)n1nnc2ccccc21` (stereo not given), the viability in assay [1] was 121%; in assay [3], 121% (inactive); in assay [4], 66.2% (inactive); in assay [5] it was 74.8% (inactive); in assay [6] (setting [9]) it was 74.1%; in assay [6] (setting [10]) it was 74.8%. The Her2 level in assay [2] was 49% (active). In assay [6] (H69AR cells + 2 uM doxorubicin), the differential viability (reversal) was 0.715% (inactive). Besides, the inhibition in assay [7] was -1.07% (inactive); in assay [8], -0.95% (inactive).
As to `CCOC(=O)C1CCN(c2nc3ccccc3nc2C(C#N)C(=O)OC(C)C)CC1` (stereo not given), the viability in assay [1] was 95%; in assay [3] it was 95% (inactive); in assay [4] it was 83.9% (inactive); in assay [5] it was 84.2% (inactive); in assay [6] (setting [9]), 87.6%; in assay [6] (setting [10]), 84.2%. For the same molecule, the Her2 level in assay [2] is 124% (inactive). The differential viability (reversal) in assay [6] (H69AR cells + 2 uM doxorubicin) is -3.45% (inactive). The inhibition in assay [7] was 1.37% (inactive); in assay [8], 4.6% (inactive).
For the molecule `Cn1c(N2CCC(C(N)=O)CC2)nc2c1c(=O)n(Cc1ccc(Br)cc1)c(=O)n2C`, the viability in assay [1] was 95%; in assay [3] it was 95% (inactive); in assay [4], 98.5% (inactive); in assay [5], 102% (inactive); in assay [6] (setting [9]) it was 93.8%; in assay [6] (setting [10]) it was 102%. Besides, in assay [2], the Her2 level was 84.5% (inactive). The differential viability (reversal) in assay [6] (H69AR cells + 2 uM doxorubicin) is 8.06% (inactive). Further, the figures for the inhibition in assay [7] and in assay [8] were 3.38% (inactive) and -5.08% (inactive), respectively.
Consider `Cc1ccc(N(Cc2ccco2)C(=O)c2cccc(S(=O)(=O)N(C)C)c2)cc1`, for which the viability was 97.5% in assay [1]; 97.5% (inactive) in assay [3]; 88.4% (inactive) in assay [4]; 96.7% (inactive) in assay [5]; 99.6% in assay [6] (setting [9]); 96.7% in assay [6] (setting [10]). Besides, in assay [2], the Her2 level was 104% (inactive). In addition, the differential viability (reversal) in assay [6] (H69AR cells + 2 uM doxorubicin) was -2.84% (inactive). In addition, the values for the inhibition in assay [7] and in assay [8] were 0.53% (inactive) and -1% (inactive), respectively.
Turning to `CCCCC(CC)C(=O)Nc1ccccc1C#N` (stereo not given), the viability in assay [1] is 96%; in assay [3], 96% (inactive); in assay [4], 98.6% (inactive); in assay [5], 89.1% (inactive); in assay [6] (setting [9]), 80.1%; in assay [6] (setting [10]), 89.1%. In assay [2], the Her2 level was 95% (inactive). Further, in assay [6] (H69AR cells + 2 uM doxorubicin), the differential viability (reversal) is 8.93% (inactive). Besides, the inhibition in assay [7] is -4.34% (inactive); in assay [8], 4.29% (inactive).
Consider `COc1ccc(S(=O)(=O)N(CCN2CCOCC2)Cc2cc(OC)ccc2OC)cc1`, for which the viability in assay [1] was 91%; in assay [3] it was 91% (inactive); in assay [4], 96.2% (inactive); in assay [5], 70% (inactive); in assay [6] (setting [9]), 66.8%; in assay [6] (setting [10]) it was 70%. Also, the Her2 level in assay [2] is 88.5% (inactive). Also, in assay [6] (H69AR cells + 2 uM doxorubicin), the differential viability (reversal) was 3.16% (inactive). Besides, the results for the inhibition in assay [7] and in assay [8] were -3.25% (inactive) and -5.08% (inactive), respectively.
With `CCn1c(CCC(=O)Nc2nc3c(s2)CCCC3)nc2cc(S(=O)(=O)N(C)C)ccc21`, the viability in assay [1] is 89.5%; in assay [3] it was 89.5% (inactive); in assay [4], 59.9% (inactive); in assay [5], 85.4% (inactive); in assay [6] (setting [9]) it was 66.7%; in assay [6] (setting [10]), 85.4%. Besides, the Her2 level in assay [2] is 80% (inactive). In assay [6] (H69AR cells + 2 uM doxorubicin), the differential viability (reversal) is 18.7% (inactive). Also, the results for the inhibition in assay [7] and in assay [8] were 5.27% (inactive) and -3.11% (inactive), respectively.
Regarding `O=C1c2ccccc2C(=O)N1OCc1ccccc1`, the viability was 95.5% in assay [1]; 95.5% (inactive) in assay [3]; 101% (inactive) in assay [4]; 92.2% (inactive) in assay [5]; 92.9% in assay [6] (setting [9]); 92.2% in assay [6] (setting [10]). In assay [2], the Her2 level was 91.5% (inactive). For the same molecule, the differential viability (reversal) in assay [6] (H69AR cells + 2 uM doxorubicin) was -0.76% (inactive). The inhibition in assay [7] was -6.18% (inactive); in assay [8], 3.93% (inactive).
